Measurements: ChEMBL document CHEMBL1125659, “Optical isomers of rocastine and close analogues: synthesis and H1 antihistaminic activity of its enantiomers and their structural relationship to the classical antihistamines” (J Med Chem, 1991)

What was measured:
[1] = tested on: Cavia porcellus; assay: Protection against histamine-induced lethality in guinea pig at 6 hr pretreatment time upon peroral administration.; assay type: functional; settings: po
Method in brief: (§1)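 Female English short-hair guinea pigs (250–500 g), fasted overnight, dosed orally by gavage at set times before intravenous histamine challenge (1.2 mg/kg). Survival at 24 h postchallenge scored as protection. Groups of 5–10 animals per treatment; ED50 by Litchfield–Wilcoxon or computer probit analysis.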

[2] = biological target: T1, Histamine H1 receptor (Cavia porcellus, UniProt P31389); assay: Inhibition of [3H]mepyramine binding to the histamine receptor in guinea pig cortex; assay type: tissue-based
Method in brief: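 Cerebral cortex from female Dunkin-Hartley guinea pigs (200–500 g) homogenized in cold 50 mM Na/K phosphate pH 7.5, washed by three 48000g 4 °C spins, used fresh same day. [3H]mepyramine (15 nM stock, 23 Ci/mmol) incubated with membranes 20 min at 25 °C; filtration, scintillation counting. Six concentrations in triplicate; IC50 by linear/nonlinear curve fitting.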

[3] = tested on: Cavia porcellus; assay: Protection against histamine-induced lethality in guinea pig at 1 hr pretreatment time upon peroral administration.; assay type: functional; settings: po; method in brief: as §1
[4] = biological target: T1, Histamine H1 receptor; assay: Inhibition of [3H]mepyramine binding to the Histamine H1 receptor in guinea pig cortex; assay type: tissue-based
Method in brief: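 Cerebral cortex from female Dunkin-Hartley guinea pigs (200–500 g) homogenized in cold 50 mM Na/K phosphate pH 7.5, washed by three 48000g 4 °C spins, used fresh same day. Six concentrations in triplicate; IC50 by linear/nonlinear curve fitting.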

[5] = tested on: Cavia porcellus; assay: Protection against histamine-induced lethality in guinea pig at 24 hr pretreatment time upon peroral administration; assay type: functional; settings: po; method in brief: as §1
[6] = tested on: Cavia porcellus; assay: Protection against histamine-induced lethality in guinea pig at 24 hr pretreatment time upon peroral administration.; assay type: functional; settings: po; method in brief: as §1

T1 sequence (P31389 whole entry): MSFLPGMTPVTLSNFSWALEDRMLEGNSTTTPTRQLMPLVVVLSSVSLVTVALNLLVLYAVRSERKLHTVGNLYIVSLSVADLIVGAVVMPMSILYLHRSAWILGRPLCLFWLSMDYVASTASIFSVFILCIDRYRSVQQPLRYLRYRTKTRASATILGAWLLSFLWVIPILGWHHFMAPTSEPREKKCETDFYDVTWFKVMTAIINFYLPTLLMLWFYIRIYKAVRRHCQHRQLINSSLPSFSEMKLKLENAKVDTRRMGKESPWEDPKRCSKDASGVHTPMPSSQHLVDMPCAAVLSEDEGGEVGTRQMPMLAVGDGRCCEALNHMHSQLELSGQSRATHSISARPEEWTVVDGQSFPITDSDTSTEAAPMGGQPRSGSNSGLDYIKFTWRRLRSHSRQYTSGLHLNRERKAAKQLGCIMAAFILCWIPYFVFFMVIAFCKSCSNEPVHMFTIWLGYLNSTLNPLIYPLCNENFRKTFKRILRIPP

CN(C)CC[C@@H]1CN(C)C(=S)c2cccnc2O1
ED50 [1]: 2.96 mg/kg
IC50 [2]: 30 nM
ED50 [3]: 0.07 mg/kg

CN(C)CCC(c1ccccn1)c1ccc(Cl)cn1 (configuration not stated)
IC50 [4]: 24 nM
ED50 [3]: 0.009 mg/kg

CN(C)CCC(c1ccc(Cl)cc1)c1ccc(Cl)cn1 (configuration not stated)
IC50 [4]: 430 nM
ED50 [3]: > 10 mg/kg

CN(C)CCC(c1ccc(Cl)cc1)c1ccccn1 (configuration not stated) [CHLORPHENIRAMINE]
ED50 [3]: 0.18 mg/kg

CN(C)CC[C@@H]1CN(C)C(=S)c2cc(Cl)cnc2O1
ED50 [1]: 0.15 mg/kg
IC50 [2]: 1.9 nM
ED50 [3]: 0.013 mg/kg
ED50 [5]: 58 mg/kg

CN1C[C@H](CCN2CCC2)Oc2ncc(Cl)cc2C1=S
IC50 [4]: 870 nM
ED50 [3]: 8.28 mg/kg

CN(C)CC[C@H]1CN(C)C(=S)c2cccnc2O1
IC50 [4]: 21000 nM
ED50 [3]: 23 mg/kg

CN1C[C@@H](CCN2CCC2)Oc2ncc(Cl)cc2C1=S
ED50 [6]: 0.21 mg/kg
ED50 [1]: 0.0078 mg/kg
IC50 [2]: 0.26 nM
ED50 [3]: 0.0054 mg/kg

CN(C)CC[C@H]1CN(C)C(=S)c2cc(Cl)cnc2O1
IC50 [4]: 11900 nM
ED50 [3]: 66.8 mg/kg
